Test results from ChEMBL document CHEMBL1129682, “(S)-(-)-4-[4-[2-(isochroman-1-yl)ethyl]-piperazin-1-yl] benzenesulfonamide, a selective dopamine D4 antagonist” (J Med Chem, 1996).

Tests used:
[1] = molecular target: D(1A) dopamine receptor (Rattus norvegicus, UniProt P18901); experiment: Binding affinity of [3H]SCH-23,390 towards Dopamine receptor D1 in cloned mammalian receptor expressed in cultured cells or from rat whole brain.; format: cell-based
[2] = molecular target: T1, 5-hydroxytryptamine receptor 1A (Rattus norvegicus, UniProt P19327); experiment: Binding affinity of [3H]-8-OH-DPAT towards 5-hydroxytryptamine 1A receptor in cloned mammalian receptor expressed in cultured cells or from rat whole brain.; format: cell-based
T1 sequence (P19327 whole entry): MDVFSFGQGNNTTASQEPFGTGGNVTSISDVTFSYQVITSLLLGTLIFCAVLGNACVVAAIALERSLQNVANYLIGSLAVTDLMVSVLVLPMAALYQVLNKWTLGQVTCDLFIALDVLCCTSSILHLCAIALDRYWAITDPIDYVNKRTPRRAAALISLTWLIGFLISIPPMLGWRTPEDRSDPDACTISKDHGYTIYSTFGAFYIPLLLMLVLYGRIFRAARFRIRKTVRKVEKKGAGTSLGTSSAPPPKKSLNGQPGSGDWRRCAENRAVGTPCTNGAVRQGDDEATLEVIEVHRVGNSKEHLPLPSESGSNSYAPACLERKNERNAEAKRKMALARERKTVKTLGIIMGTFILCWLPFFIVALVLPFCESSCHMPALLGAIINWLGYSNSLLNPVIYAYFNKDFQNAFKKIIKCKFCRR
Method in brief: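 Radioligand displacement with [3H]-8-OH-DPAT on membranes from cloned mammalian 5-HT1A receptor expressed in cultured cells.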

[3] = molecular target: Serotonin 2 (5-HT2) receptor (Rattus norvegicus, UniProt P30994+P08909+P14842); experiment: Binding affinity of [3H]ketanserin towards 5-hydroxytryptamine 2 receptor in cloned mammalian receptor expressed in cultured cells or from rat whole brain.; format: cell-based
[4] = molecular target: T2, Adrenergic receptor alpha-2 (Rattus norvegicus, UniProt P22086+P19328+P22909); experiment: […] against binding of [3H]clonidine to cloned mammalian Alpha-2 adrenergic receptor expressed in cultured cells or from rat whole brain
T2 sequence (P22086 whole entry): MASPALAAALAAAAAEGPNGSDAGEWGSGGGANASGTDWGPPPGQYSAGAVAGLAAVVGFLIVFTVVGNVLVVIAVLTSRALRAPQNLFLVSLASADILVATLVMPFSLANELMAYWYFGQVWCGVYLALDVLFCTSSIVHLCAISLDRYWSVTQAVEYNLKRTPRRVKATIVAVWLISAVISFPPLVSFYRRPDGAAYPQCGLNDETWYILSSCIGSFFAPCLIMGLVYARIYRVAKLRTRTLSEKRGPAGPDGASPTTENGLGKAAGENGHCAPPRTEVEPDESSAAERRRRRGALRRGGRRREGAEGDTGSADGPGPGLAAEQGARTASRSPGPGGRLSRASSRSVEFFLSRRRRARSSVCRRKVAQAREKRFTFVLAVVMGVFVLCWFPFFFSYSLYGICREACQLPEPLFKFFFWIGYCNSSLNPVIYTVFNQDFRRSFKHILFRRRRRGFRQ
T2 sequence (P19328 whole entry): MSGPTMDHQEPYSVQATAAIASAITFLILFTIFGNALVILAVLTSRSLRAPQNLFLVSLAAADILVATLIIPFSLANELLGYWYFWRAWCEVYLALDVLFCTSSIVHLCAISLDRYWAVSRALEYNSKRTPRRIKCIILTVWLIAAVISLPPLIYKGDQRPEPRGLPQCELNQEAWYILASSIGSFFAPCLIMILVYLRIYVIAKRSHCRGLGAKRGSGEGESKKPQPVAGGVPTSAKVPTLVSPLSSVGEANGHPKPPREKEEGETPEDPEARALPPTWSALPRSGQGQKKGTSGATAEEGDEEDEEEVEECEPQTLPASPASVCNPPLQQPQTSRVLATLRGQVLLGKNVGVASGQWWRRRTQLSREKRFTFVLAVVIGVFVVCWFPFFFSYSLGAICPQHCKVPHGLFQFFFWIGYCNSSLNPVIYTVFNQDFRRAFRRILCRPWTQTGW
T2 sequence (P22909 whole entry): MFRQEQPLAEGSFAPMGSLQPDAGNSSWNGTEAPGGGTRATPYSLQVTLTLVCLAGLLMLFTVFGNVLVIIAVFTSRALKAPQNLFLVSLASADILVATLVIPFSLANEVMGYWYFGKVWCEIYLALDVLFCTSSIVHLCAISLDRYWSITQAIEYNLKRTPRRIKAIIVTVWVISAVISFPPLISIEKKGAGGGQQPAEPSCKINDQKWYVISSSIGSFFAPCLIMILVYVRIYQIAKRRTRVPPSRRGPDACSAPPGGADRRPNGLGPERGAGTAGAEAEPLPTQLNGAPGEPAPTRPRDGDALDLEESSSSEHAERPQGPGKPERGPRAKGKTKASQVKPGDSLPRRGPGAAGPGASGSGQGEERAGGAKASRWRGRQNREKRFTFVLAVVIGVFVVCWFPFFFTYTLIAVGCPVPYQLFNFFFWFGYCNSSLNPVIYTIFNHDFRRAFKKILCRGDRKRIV

[5] = molecular target: T3, D(4) dopamine receptor (Rattus norvegicus, UniProt P30729); experiment: Binding affinity of [3H]spiperone towards Dopamine receptor D4 expressed in cultured cells or from rat whole brain.; format: cell-based
T3 sequence (P30729 whole entry): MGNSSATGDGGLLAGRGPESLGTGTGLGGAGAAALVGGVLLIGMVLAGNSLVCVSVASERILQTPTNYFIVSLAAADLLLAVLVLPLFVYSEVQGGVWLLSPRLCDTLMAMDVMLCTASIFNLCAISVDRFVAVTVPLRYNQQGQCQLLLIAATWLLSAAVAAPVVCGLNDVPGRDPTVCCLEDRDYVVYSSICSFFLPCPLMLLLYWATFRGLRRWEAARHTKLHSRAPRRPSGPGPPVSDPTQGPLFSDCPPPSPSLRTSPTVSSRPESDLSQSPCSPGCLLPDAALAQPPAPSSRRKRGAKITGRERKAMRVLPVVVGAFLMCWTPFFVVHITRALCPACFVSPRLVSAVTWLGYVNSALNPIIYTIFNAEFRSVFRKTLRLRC

[6] = molecular target: T4, D(2) dopamine receptor (Rattus norvegicus, UniProt P61169); experiment: Binding affinity of [3H]U-86170 towards Dopamine receptor D2 in cloned mammalian receptor expressed in cultured cells or from rat whole brain; format: cell-based
[7] = molecular target: D(3) dopamine receptor (Rattus norvegicus, UniProt P19020); experiment: Binding affinity of [3H]spiperone towards Dopamine receptor D3 in cloned mammalian receptor expressed in cultured cells or from rat whole brain.; format: cell-based
Method in brief: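 Radioligand displacement on membranes from cloned mammalian receptors expressed in cultured cells. D1 used [3H]SCH23390 and D3 used [3H]spiperone.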

[8] = molecular target: T5, Adrenergic receptor alpha-1 (Rattus norvegicus, UniProt P15823+P23944+P43140); experiment: (§1) […] against binding of [3H]prazosin to cloned mammalian Alpha-1 adrenergic receptor expressed in cultured cells or from rat whole brain […]; format: cell-based
T5 sequence (P15823 whole entry): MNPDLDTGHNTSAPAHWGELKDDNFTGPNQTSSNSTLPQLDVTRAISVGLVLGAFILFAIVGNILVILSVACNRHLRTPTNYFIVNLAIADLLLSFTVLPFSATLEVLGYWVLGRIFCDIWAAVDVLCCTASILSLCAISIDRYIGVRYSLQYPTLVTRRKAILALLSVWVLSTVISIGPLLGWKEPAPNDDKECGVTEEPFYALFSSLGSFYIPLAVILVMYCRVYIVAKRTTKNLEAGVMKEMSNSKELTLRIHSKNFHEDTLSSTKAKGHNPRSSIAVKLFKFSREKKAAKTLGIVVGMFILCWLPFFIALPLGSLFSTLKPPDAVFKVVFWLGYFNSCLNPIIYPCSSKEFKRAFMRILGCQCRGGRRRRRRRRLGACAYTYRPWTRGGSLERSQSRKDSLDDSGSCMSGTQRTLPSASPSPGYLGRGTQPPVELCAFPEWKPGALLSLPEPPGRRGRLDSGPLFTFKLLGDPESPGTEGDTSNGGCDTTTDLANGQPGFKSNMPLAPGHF
T5 sequence (P23944 whole entry): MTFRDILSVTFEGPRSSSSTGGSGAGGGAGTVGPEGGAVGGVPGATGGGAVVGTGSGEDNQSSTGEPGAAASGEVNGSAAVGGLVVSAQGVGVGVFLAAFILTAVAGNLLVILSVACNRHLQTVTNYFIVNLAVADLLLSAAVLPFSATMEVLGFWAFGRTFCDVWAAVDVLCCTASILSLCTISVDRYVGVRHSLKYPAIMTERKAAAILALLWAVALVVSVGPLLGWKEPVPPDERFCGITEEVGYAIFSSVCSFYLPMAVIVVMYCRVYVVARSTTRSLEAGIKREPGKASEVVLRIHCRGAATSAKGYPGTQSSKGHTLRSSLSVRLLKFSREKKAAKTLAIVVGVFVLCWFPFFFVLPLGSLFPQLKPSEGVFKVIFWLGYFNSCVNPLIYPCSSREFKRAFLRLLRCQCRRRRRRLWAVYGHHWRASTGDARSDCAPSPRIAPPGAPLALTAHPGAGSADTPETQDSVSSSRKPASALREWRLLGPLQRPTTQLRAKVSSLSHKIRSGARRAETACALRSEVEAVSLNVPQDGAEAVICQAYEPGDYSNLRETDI
T5 sequence (P43140 whole entry): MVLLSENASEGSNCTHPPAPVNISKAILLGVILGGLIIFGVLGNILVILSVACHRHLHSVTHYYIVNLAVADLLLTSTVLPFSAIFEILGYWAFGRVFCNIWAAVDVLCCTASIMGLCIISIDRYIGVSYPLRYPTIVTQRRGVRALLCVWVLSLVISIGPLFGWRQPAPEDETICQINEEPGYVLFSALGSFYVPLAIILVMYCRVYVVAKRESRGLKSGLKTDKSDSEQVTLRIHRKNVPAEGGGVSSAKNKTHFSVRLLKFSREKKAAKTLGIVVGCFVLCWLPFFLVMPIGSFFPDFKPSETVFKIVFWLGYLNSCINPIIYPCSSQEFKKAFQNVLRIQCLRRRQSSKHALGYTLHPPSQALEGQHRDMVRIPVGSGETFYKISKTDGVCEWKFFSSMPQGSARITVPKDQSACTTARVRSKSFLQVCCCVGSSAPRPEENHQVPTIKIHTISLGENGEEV

[9] = molecular target: Adrenergic receptor alpha-2 (Rattus norvegicus) (UniProt P22086+P19328+P22909); experiment: […] against binding of [3H]clonidine to cloned mammalian Alpha-2 adrenergic receptor expressed in cultured cells or from rat whole brain at 1 uM
[10] = molecular target: Adrenergic receptor alpha-1 (Rattus norvegicus) (UniProt P15823+P23944+P43140); experiment: as §1; format: cell-based
[11] = molecular target: Translocator protein (Mus musculus, UniProt P50637); experiment: Displacement of [3H]PK11195 binding from peripheral benzodiazepine receptor in MA-10 mouse tumor Leydig cells; format: cell-based
[12] = molecular target: Translocator protein (Rattus norvegicus, UniProt P16257); experiment: Displacement of [3H]PK11195 binding from peripheral benzodiazepine receptor in C6 rat glioma cell line; format: cell-based
[13] = molecular target: T4, D(2) dopamine receptor; experiment: Binding affinity to rat Dopamine receptor D2 expressed in CHO cells was determined using [3H]U-86170 as radioligand

D(1A) dopamine receptor, sequence (P18901 whole entry): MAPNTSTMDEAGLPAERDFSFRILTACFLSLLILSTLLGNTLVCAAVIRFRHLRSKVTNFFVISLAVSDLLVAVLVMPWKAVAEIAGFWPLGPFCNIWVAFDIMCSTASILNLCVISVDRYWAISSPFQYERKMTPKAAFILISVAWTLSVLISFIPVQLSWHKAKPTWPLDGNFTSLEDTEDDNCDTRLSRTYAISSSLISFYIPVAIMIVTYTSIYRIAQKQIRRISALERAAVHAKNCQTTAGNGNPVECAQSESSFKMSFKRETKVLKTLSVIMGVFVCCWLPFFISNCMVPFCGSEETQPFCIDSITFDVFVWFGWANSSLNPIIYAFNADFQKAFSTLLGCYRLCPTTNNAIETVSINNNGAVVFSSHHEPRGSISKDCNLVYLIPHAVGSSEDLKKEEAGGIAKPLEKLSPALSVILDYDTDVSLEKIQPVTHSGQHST
D(3) dopamine receptor, sequence (P19020 whole entry): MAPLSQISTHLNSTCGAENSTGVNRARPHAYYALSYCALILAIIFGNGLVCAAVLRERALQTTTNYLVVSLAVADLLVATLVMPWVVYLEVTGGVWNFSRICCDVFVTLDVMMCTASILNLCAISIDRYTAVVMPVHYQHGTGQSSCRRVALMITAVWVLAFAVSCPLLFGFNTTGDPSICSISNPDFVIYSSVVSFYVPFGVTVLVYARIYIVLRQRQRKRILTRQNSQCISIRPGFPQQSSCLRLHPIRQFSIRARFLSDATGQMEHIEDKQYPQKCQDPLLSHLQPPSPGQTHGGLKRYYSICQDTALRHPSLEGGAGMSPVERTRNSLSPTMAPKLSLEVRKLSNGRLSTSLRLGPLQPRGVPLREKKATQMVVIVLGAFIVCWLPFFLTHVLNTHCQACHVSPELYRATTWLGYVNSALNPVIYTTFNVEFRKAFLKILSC
T4 sequence (P61169 whole entry): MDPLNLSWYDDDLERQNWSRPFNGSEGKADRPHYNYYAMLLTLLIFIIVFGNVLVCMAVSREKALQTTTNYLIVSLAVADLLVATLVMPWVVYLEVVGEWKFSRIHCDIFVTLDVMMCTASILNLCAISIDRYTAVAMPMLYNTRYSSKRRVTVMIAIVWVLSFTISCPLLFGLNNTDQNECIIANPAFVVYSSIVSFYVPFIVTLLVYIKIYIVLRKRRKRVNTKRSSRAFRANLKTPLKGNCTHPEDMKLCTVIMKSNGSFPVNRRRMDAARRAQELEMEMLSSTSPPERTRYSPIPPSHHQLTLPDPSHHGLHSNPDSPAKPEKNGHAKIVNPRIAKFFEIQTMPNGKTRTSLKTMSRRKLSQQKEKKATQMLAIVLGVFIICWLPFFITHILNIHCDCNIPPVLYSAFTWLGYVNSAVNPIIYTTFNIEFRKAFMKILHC
Translocator protein (Mus musculus, UniProt P50637), sequence (P50637 whole entry, looked up): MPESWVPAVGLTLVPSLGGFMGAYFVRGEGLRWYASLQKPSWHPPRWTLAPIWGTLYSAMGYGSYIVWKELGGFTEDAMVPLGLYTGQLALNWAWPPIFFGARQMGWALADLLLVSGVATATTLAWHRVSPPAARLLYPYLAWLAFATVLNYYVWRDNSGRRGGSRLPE
Translocator protein (Rattus norvegicus, UniProt P16257), sequence (P16257 whole entry, looked up): as the sequence (P50637 whole entry, looked up) above, with P2S, E3Q, V67I, D77E, A110V, L113M, V149M, P168T counted along it

Compound | Ki [1] [nM] | Ki [2] [nM] | Ki [3] [nM] | Ki [4] [nM] | Ki [5] [nM] | Ki [6] [nM] | Ki [7] [nM] | Ki [8] [nM] | inhibition [9] [%] | inhibition [10] [%] | IC50 [11] [nM] | IC50 [12] [nM] | Ki [13] [nM]
COc1ccc(N2CCN(CCC3OCCc4ccccc43)CC2)cc1 (stereo unspecified) | > 2400 | 1100 | 76 | 1800 | 1.4 | 1100 | 1200 | 1280 |  |  |  |  | 
COc1ccc(N2CCN(CC[C@H]3OCCc4ccccc43)CC2)cc1 | > 2400 | > 1600 | 30 |  | 25 | > 1800 | 220 |  | 0 | 36 |  |  | 
COc1cc2c(cc1OC)C(CCN1CCN(c3ccc(F)cc3)CC1)OCC2 (stereo unspecified) | 26 | 93 | 2.1 |  | 24 | 400 |  |  | 75 | 100 |  |  | 
Fc1ccc(N2CCN(CCC3OCCc4ccccc43)CC2)cc1 (stereo unspecified) | 410 | 120 | 5.8 | 140 | 3 | 160 | 240 | 38 |  |  |  |  | 
CN1C(=O)CN=C(c2ccc(Cl)cc2)c2cc(Cl)ccc21 [RO-54864] |  |  |  |  |  |  |  |  |  |  | 10 |  | 
CCCCCCN(CCCCCC)C(=O)Cc1c(-c2ccc(F)cc2)[nH]c2ccccc12 |  |  |  |  |  |  |  |  |  |  | 10 | 10 | 
NS(=O)(=O)c1ccc(N2CCN(CC[C@H]3OCCc4ccccc43)CC2)cc1 |  | 2400 |  |  | 100 | 5600 | 2900 |  | 15 | 41 |  |  | 
COc1ccc(N2CCN(CC[C@@H]3OCCc4ccccc43)CC2)cc1 | > 2400 | 490 | 28 |  | 2.2 |  | 1300 |  | 9 | 20 |  |  | 790
NS(=O)(=O)c1ccc(N2CCN(CC[C@@H]3OCCc4ccccc43)CC2)cc1 [SONEPIPRAZOLE] |  | > 3700 | > 1800 | > 2600 | 7.2 | > 4300 | 5800 | > 4900 |  |  |  |  | 
Cc1ccc2c(c1)C(N1CCN(C)CC1)=Nc1cccnc1N2 |  |  |  |  | 21 |  |  |  |  |  |  |  | 
